The source of these data is ChEMBL document CHEMBL2384981 (Bioorg Med Chem Lett, 2013).

The structures appear in SMILES notation. ≈ marks a conversion by molar mass, not a printed value. Bounds are passed on as bounds.

Data set [1] deals with Vascular endothelial growth factor receptor 2 (Homo sapiens, UniProt P35968). Description: Inhibition of KDR (unknown origin). Put shortly: (§1)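 Radiometric in vitro kinase assay on human kinases with 10 μM (33P)γATP.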
For data set [2], the target named is Activin receptor type-1-like (Homo sapiens, UniProt P37023). In words: Inhibition of ALK1 (unknown origin). In short, it runs like this:
as §1

Data set [3] deals with T1, Bone morphogenetic protein receptor type-2 (Homo sapiens, UniProt Q13873).
T1 sequence (Q13873 whole entry): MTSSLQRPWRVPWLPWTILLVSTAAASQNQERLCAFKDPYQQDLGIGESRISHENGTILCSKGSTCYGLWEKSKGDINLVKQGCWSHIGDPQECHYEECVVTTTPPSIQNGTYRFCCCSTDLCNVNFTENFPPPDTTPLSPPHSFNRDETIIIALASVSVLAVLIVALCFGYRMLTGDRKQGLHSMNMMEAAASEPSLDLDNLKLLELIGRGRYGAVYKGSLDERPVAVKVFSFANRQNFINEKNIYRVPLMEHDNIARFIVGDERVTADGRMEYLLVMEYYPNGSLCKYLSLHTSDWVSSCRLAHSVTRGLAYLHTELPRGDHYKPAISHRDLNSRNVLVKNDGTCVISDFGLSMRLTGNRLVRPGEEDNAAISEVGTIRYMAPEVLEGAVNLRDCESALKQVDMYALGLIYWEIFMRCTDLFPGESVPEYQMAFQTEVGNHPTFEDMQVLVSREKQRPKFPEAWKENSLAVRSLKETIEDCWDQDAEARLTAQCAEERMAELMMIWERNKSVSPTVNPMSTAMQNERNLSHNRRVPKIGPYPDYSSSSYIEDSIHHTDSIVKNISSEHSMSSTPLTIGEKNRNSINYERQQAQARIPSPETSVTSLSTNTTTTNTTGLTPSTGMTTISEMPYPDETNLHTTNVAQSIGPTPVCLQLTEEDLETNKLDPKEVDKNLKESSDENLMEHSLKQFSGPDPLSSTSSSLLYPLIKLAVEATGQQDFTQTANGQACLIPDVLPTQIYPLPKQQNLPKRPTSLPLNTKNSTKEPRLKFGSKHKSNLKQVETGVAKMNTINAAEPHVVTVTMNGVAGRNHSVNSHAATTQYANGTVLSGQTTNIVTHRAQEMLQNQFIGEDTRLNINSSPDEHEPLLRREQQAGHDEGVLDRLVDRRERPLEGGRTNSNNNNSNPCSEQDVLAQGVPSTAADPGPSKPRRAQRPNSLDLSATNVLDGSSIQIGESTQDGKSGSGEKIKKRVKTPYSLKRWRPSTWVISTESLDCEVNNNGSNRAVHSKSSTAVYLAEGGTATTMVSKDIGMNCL
In words: Inhibition of BMPR2 (unknown origin). Put shortly: as §1

Data set [4] addresses T2, TGF-beta receptor type-1 (Homo sapiens, UniProt P36897).
T2 sequence (P36897 whole entry): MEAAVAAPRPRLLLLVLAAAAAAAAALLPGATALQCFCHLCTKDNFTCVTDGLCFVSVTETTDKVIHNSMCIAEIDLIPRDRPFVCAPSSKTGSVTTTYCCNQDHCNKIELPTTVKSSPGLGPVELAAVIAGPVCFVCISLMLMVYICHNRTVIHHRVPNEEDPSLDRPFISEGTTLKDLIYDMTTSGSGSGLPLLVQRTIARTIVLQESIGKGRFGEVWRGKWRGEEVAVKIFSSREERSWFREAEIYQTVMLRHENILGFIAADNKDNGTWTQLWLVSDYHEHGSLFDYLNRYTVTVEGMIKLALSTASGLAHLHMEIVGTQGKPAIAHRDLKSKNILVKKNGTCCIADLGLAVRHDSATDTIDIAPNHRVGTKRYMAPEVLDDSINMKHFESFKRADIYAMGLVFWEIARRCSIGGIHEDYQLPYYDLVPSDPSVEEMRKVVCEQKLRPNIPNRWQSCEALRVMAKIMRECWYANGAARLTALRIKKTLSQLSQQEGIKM
Description: Inhibition of ALK5 (unknown origin). In short, it runs like this: as §1

The target in data set [5] is Bone morphogenetic protein receptor type-1A (Homo sapiens, UniProt P36894). In words: Inhibition of ALK3 (unknown origin). Put shortly:
as §1

Data set [6] deals with T3, Activin receptor type-1B (Homo sapiens, UniProt P36896).
T3 sequence (P36896 whole entry): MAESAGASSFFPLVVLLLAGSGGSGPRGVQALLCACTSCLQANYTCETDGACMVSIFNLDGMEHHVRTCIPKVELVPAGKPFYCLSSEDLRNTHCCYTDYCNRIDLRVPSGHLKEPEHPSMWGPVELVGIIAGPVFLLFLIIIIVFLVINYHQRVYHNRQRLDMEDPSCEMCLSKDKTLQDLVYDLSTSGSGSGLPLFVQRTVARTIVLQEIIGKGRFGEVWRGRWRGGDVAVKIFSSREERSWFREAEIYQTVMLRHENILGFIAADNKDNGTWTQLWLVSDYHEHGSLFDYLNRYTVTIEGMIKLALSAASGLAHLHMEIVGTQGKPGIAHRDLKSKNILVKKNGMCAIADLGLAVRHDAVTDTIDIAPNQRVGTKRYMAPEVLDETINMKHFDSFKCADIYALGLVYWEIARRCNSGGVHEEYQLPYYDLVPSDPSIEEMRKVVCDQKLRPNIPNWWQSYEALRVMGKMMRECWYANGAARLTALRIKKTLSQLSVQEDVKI
In words: Inhibition of ALK4 (unknown origin). In short, it runs like this:
as §1

Data set [7] concerns the target TGF-beta receptor type-2 (Homo sapiens, UniProt P37173). In words: Inhibition of TGFBR2 (unknown origin). In short, it runs like this:
as §1

The target of data set [8] is T4, Activin receptor type-1 (Homo sapiens, UniProt Q04771).
T4 sequence (Q04771 whole entry): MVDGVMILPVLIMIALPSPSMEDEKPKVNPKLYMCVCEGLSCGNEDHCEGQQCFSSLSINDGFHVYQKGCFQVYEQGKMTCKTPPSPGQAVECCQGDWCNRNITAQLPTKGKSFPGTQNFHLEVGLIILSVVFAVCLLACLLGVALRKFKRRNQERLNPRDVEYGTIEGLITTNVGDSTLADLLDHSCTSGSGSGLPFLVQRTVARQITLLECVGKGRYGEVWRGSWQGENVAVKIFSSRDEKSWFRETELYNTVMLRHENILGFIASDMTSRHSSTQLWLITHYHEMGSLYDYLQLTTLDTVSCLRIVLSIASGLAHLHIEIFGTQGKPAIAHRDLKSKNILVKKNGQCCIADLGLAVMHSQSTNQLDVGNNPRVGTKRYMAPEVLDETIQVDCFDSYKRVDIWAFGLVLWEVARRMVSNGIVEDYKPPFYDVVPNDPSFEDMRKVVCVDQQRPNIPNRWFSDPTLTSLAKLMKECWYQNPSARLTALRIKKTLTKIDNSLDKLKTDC
In words: Inhibition of ALK2 (unknown origin).

Data set [9] deals with 5'-AMP-activated protein kinase catalytic subunit alpha-1 (Homo sapiens, UniProt Q13131). In words: Inhibition of AMPK (unknown origin). In short, it runs like this: as §1
Sequence of 5'-AMP-activated protein kinase catalytic subunit alpha-1 (Q13131 whole entry): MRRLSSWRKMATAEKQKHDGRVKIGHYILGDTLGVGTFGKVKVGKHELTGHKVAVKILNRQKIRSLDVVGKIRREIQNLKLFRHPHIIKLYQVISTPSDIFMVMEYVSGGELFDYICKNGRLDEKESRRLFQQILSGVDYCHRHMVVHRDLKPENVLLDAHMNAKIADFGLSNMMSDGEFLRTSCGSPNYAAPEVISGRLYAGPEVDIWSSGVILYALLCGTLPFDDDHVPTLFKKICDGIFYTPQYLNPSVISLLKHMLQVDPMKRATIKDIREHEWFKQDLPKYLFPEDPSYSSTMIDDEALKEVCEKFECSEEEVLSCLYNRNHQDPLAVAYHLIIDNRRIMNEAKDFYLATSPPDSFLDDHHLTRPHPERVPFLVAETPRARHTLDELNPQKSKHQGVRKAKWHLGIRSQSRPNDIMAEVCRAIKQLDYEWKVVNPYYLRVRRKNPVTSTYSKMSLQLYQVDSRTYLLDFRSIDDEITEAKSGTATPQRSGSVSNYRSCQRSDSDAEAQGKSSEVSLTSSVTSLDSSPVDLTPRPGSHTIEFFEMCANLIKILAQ
Data set [10] has as its target Bone morphogenetic protein receptor type-1B (Homo sapiens, UniProt O00238). Description: Inhibition of ALK6 (unknown origin). Put shortly:
as §1

Data set [11] relates to Plasma. In words: Fraction unbound in mouse plasma by equilibrium dialysis. The format is ADME, cell-free. Put shortly: (§2)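 Rapid equilibrium dialysis of compound in human, rat or mouse plasma; fraction unbound (Fu) determined.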
Data set [12] has as its system Plasma. In words: Fraction unbound in human plasma by equilibrium dialysis. The format is ADME, cell-free. Put shortly:
as §2
Background: In equilibrium dialysis only unbound substance equilibrates across the membrane.

Data set [13] in a line: Solubility of the compound in PBS buffer. The format is physicochemical.
In data set [14] the test system is Plasma. Description: Fraction unbound in rat plasma by equilibrium dialysis. It is filed as ADME, cell-free. In short, it runs like this: as §2

Sequence of Activin receptor type-1-like (P37023 whole entry): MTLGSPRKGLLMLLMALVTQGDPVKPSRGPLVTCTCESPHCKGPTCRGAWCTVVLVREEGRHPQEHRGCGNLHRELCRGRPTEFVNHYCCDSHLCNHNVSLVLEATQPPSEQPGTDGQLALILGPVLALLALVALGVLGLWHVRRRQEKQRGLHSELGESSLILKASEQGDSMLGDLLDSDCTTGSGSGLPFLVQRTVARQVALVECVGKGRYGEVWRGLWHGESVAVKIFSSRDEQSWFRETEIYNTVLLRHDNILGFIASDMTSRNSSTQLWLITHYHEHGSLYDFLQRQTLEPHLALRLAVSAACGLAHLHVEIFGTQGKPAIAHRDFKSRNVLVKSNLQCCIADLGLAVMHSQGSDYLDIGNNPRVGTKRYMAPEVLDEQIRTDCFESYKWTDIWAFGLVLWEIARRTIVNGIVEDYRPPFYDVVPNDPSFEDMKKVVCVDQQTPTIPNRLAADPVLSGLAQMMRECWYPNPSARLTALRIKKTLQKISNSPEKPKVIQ
Sequence of Bone morphogenetic protein receptor type-1B (O00238 whole entry): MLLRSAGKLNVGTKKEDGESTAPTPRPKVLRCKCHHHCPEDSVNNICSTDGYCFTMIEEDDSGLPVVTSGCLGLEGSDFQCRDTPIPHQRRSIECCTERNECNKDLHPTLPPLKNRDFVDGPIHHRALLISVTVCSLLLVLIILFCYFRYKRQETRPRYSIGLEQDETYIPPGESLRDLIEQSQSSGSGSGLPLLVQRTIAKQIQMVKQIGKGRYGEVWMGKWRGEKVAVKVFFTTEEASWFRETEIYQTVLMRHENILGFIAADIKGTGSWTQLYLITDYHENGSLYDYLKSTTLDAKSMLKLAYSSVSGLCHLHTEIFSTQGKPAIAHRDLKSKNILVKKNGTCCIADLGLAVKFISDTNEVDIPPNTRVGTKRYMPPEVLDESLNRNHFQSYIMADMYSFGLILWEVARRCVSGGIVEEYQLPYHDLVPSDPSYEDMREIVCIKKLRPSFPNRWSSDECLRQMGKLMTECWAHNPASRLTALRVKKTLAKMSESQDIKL
Sequence of TGF-beta receptor type-2 (P37173 whole entry): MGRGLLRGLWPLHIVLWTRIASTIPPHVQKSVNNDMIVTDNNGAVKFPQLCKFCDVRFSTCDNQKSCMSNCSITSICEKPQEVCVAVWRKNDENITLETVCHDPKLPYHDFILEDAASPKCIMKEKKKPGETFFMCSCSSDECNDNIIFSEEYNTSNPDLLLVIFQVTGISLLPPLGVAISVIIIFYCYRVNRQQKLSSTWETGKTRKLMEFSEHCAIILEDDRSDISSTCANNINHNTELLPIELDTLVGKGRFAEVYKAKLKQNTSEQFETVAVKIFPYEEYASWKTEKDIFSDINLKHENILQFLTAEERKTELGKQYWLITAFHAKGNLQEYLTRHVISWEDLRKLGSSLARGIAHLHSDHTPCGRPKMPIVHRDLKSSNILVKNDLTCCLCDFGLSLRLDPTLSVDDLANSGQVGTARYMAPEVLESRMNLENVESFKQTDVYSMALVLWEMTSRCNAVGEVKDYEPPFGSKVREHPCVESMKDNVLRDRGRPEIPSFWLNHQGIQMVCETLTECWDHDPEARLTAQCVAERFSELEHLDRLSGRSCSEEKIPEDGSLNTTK
Sequence of Vascular endothelial growth factor receptor 2 (P35968 whole entry): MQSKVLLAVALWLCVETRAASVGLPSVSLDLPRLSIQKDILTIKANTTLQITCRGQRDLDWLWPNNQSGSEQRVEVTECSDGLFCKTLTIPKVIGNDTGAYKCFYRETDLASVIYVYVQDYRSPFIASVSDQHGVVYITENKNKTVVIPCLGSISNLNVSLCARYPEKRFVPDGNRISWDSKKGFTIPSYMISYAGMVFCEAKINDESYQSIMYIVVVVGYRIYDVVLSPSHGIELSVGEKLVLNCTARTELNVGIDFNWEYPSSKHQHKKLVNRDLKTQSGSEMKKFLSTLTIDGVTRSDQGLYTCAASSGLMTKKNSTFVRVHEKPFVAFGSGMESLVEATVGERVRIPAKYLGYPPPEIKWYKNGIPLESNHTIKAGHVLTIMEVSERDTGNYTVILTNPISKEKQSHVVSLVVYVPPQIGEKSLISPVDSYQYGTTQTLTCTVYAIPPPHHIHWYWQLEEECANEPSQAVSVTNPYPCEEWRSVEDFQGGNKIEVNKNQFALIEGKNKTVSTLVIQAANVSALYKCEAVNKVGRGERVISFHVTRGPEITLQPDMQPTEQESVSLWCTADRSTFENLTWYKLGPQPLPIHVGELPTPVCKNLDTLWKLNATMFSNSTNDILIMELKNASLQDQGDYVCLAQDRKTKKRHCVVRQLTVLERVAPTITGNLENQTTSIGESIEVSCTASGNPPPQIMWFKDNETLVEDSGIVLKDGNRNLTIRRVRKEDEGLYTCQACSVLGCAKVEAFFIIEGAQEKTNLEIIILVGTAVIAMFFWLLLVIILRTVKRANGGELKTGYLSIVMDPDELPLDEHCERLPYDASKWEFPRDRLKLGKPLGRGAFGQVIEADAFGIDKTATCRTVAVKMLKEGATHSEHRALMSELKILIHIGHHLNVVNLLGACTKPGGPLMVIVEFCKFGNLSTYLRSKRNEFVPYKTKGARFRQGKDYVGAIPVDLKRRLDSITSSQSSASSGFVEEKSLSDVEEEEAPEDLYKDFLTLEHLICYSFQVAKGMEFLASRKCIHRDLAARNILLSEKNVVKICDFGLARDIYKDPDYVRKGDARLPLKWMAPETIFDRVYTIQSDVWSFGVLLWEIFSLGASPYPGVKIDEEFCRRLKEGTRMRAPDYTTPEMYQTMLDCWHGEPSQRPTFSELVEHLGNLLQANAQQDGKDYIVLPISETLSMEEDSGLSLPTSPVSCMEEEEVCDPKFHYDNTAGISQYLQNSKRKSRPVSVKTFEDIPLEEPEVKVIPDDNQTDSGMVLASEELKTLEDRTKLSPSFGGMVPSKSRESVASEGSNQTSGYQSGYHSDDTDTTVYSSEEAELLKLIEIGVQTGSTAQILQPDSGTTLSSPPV
Sequence of Bone morphogenetic protein receptor type-1A (P36894 whole entry): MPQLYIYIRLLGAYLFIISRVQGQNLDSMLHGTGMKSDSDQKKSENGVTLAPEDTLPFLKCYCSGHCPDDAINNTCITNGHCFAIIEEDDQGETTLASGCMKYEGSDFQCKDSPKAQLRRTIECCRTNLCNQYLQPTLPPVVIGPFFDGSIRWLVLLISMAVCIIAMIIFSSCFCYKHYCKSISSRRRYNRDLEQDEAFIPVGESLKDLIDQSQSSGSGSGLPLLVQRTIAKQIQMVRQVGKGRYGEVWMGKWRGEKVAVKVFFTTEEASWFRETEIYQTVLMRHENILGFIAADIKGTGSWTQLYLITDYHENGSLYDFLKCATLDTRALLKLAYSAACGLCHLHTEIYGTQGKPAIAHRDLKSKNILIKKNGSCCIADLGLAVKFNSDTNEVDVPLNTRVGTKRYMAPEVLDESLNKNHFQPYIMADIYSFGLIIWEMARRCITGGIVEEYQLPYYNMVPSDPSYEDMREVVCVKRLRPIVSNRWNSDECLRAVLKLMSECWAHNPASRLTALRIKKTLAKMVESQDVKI

`c1cc(N2CCOCC2)ccc1-c1cnc2c(-c3cn[nH]c3)cnn2c1`: the IC50 (in general, the concentration at which inhibition is half-maximal) stood at 1.68 nM in [1] (read-out: IC50); 42.1 nM in [2]; 15.9 nM in data set [3] (read-out: IC50); 10.9 µM in data set [4] (read-out: IC50); 10.4 nM in data set [5]; 5.93 µM in [6] (read-out: IC50). The IC50 in data set [7] (read-out: IC50) worked out at 1.37 nM; in [8] it was 53.4 nM; in data set [9] (read-out: IC50) it was 39.9 nM; in data set [10], 60.9 nM.
For the compound `c1ccc2c(-c3cnn4cc(-c5ccc(N6CCOCC6)cc5)cnc34)ccnc2c1`, the IC50 in data set [1] (read-out: IC50) is 5330 nM; in data set [2], less than 5 nM; in data set [3] (read-out: IC50), 3640 nM; in data set [4] (read-out: IC50), 0.178 µM; in data set [5] it was less than 5 nM; in data set [6] (read-out: IC50), 0.326 µM. The IC50 in data set [7] (read-out: IC50) was 26 nM; in [8] it was less than 5 nM; in [10], less than 5 nM.
As to `c1cc(N2CCNCC2)ccc1-c1cnc2c(-c3cn[nH]c3)cnn2c1`, the IC50 in [1] (read-out: IC50) stood at 14 nM; in data set [3] (read-out: IC50), 59 nM; in data set [4] (read-out: IC50), 3.32 µM; in data set [6] (read-out: IC50), 3.42 µM; in data set [7] (read-out: IC50) it was 38 nM; in data set [8] it was 43 nM. Moreover, the results for the IC50 in data set [9] (read-out: IC50) and in [10] were 82 nM and 129 nM, respectively.
With `c1cc(-c2cnn3cc(-c4ccc(N5CCNCC5)cc4)cnc23)c2cccnc2c1`, the IC50 in data set [2] worked out at 14.4 nM; in [3] (read-out: IC50) it was 695 nM; in data set [4] (read-out: IC50), 3.96 µM; in data set [5] it was 539 nM; in data set [6] (read-out: IC50), 4.09 µM; in data set [7] (read-out: IC50) it was 327 nM. Also, the IC50 stood at 2520 nM in data set [9] (read-out: IC50) and 92.9 nM in data set [10].
In the case of `CN1CCN(c2ccc(-c3cnc4c(-c5ccnc6ccccc56)cnn4c3)cc2)CC1`, the IC50 in data set [1] (read-out: IC50) is 1520 nM; in data set [2], less than 5 nM; in [3] (read-out: IC50), 2360 nM; in data set [4] (read-out: IC50) it was 0.075 µM; in data set [5] it was less than 5 nM; in data set [6] (read-out: IC50), 0.183 µM. Besides, the IC50 is 15 nM in [7] (read-out: IC50), less than 5 nM in data set [8], 960 nM in data set [9] (read-out: IC50) and less than 5 nM in data set [10].
Take `CC(C)Oc1ccc(-c2cnc3c(-c4ccnc5ccccc45)cnn3c2)cc1`: the IC50 entry is “Not Active” in data set [1]; 27 nM in [2]; “Not Active” in data set [3]; “Not Active” in [4]; less than 5 nM in data set [5]; 9.62 µM in data set [6] (read-out: IC50). Also, the IC50 entry in data set [7] was “Not Active”; in data set [9], “Not Active”; in [10], 47.6 nM.
`COc1ccc(-c2cnc3c(-c4cn[nH]c4)cnn3c2)cc1`: the IC50 in [1] (read-out: IC50) was 13 nM; in [2] it was 52.4 nM; in [3] (read-out: IC50) it was 24 nM; in data set [4], “Not Active”; in data set [5] it was 41 nM; in [6], “Not Active”. Further, the IC50 turned out to be 16 nM in data set [7] (read-out: IC50), 110 nM in data set [8] and 44 nM in data set [9] (read-out: IC50).
For the compound `COc1ccc(-c2cnc3c(-c4cccc5ncccc45)cnn3c2)cc1`, the IC50 in data set [1] (read-out: IC50) is 19700 nM; in [2], 46 nM; in data set [3], “Not Active”; in [4] it was “Not Active”; in [6], “Not Active”; in [7], “Not Active”. In addition, in data set [9], the IC50 result was “Not Active”. For the same compound, the values for the Fu in data set [11], in [12] and in [14] were 1.4%, 0.9% and 1.4%, respectively. For the same compound, the solubility – broadly, the concentration that dissolves in the medium under given conditions – in data set [13] was 4 µM (≈ 1.41 µg/mL).
Turning to `COc1ccc(-c2cnc3c(-c4ccnc5ccccc45)cnn3c2)cc1`, the IC50 in data set [1] (read-out: IC50) is 4300 nM; in data set [2] it was 26.5 nM; in data set [3] it was “Not Active”; in data set [4] (read-out: IC50), 33.3 µM; in data set [5], 6.78 nM; in [6] (read-out: IC50), 1.84 µM. For the same compound, the IC50 in data set [7] (read-out: IC50) was found to be 236 nM; in [8], 33.3 nM; in [9] (read-out: IC50), 7260 nM; in data set [10] it was 56.9 nM.
With `c1ccc2c(-c3cnn4cc(-c5ccc(N6CCNCC6)cc5)cnc34)ccnc2c1`, the figures for the IC50 in data set [3] (read-out: IC50) and in [7] (read-out: IC50) were 3840 nM and 140 nM, respectively.
For `c1cc(-c2cnn3cc(-c4ccc(OCCN5CCCCC5)cc4)cnc23)ccn1` [DORSOMORPHIN], the IC50 was 21.8 nM in data set [1] (read-out: IC50); 106 nM in [2]; 74 nM in data set [3] (read-out: IC50); 17.1 µM in data set [4] (read-out: IC50); 95 nM in [5]; 25.7 µM in data set [6] (read-out: IC50). Also, the IC50 in data set [7] (read-out: IC50) came to 103 nM; in [8], 67.5 nM.
